Reference: ChEMBL document CHEMBL3994608, “Design, synthesis and antimicrobial activities of thiouracil derivatives containing triazolo-thiadiazole as SecA inhibitors” (Eur J Med Chem, 2017)
Values after ≈ are worked out from the molar mass of the structure shown.

Columns and labels:
Bacillus subtilis = assay: Antibacterial activity against Bacillus subtilis at 25 ug/ml after overnight incubation by plate colony counting method relative to control; type: functional
Summary of the method: (§1)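 Plate colony counting on nutrient agar. Suspensions made from fresh colonies on NA slants grown 24 h, then serially diluted tenfold in sterile water. Duplicate aliquots of the 10^-5 and 10^-6 dilutions spread on NA plates containing test compound at 25 µg/mL; control plates NA only. Incubated overnight at 35 °C, colonies counted, inhibition given as percentage.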

[1] = system: Bacillus amyloliquefaciens; assay: Antibacterial activity against Bacillus amyloliquefaciens at 25 ug/ml after overnight incubation by plate colony counting method relative to control; type: functional; summary of the method: as §1
Staphylococcus aureus = assay: Antibacterial activity against Staphylococcus aureus at 25 ug/ml after overnight incubation by plate colony counting method relative to control; type: functional; summary of the method: as §1
[2] = Inhibition of Escherichia coli BL21.19 SecA after 30 mins by malachite green dye-based assay
Summary of the method: (§2)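 SecA ATPase from E. coli BL21.19. Reaction contains Tris-HCl buffer (pH 7.6, with KCl, NH4Cl, DTT, Mg(OAc)2), […], […] and sample, diluted with distilled water; water as blank. Incubated 37 °C for 30 min. Malachite green/ammonium molybdate/Triton X-100 colour reagent added, then 34% citrate after 1 min. Absorbance read at 660 nm and inhibition calculated from it.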

Escherichia coli [3] = assay: Inhibition of Escherichia coli BL21.19 SecA at 10 ug/ml after 30 mins by malachite green dye-based assay relative to control; summary of the method: as §2
Escherichia coli [4] = assay: Inhibition of Escherichia coli BL21.19 SecA at 20 ug/ml after 30 mins by malachite green dye-based assay relative to control; summary of the method: as §2

IC50 [2] | inhibition (Escherichia coli [3]) | inhibition (Escherichia coli [4]) | Compound | inhibition at 25 µg/mL (Bacillus subtilis) | inhibition at 25 µg/mL [1] | inhibition at 25 µg/mL (Staphylococcus aureus)
 |  |  | N#Cc1c(-c2ccc(-c3ccccc3)cc2)nc(SCc2ccc(-c3nn4c(-c5ccccc5)nnc4s3)cc2)[nH]c1=O | 57% | 58% | 68%
 |  |  | N#Cc1c(-c2ccc(Cl)cc2Cl)nc(SCc2ccc(-c3nn4c(-c5c(Cl)cccc5Cl)nnc4s3)cc2)[nH]c1=O | 86% | 78% | 81%
 |  |  | N#Cc1c(-c2ccc(-c3ccccc3)cc2)nc(SCc2ccc(-c3nn4c(-c5c(Cl)cccc5Cl)nnc4s3)cc2)[nH]c1=O | 86% | 82% | 84%
20.8 µg/mL (≈ 29.2 µM) |  |  | N#Cc1c(-c2ccc(-c3ccccc3)cc2)nc(SCc2ccc(CSc3nc(-c4ccc(-c5ccccc5)cc4)c(C#N)c(=O)[nH]3)cc2)[nH]c1=O | 62% | 85% | 87%
 |  |  | N#Cc1c(-c2ccc(Cl)cc2)nc(SCc2ccc(-c3nn4c(-c5ccccc5)nnc4s3)cc2)[nH]c1=O | 51% | 62% | 49%
 |  |  | N#Cc1c(-c2ccccc2)nc(SCc2ccc(-c3nn4c(-c5ccccc5)nnc4s3)cc2)[nH]c1=O | 48% | 57% | 44%
Nd(Insoluble) |  |  | N#Cc1c(-c2ccc(Cl)cc2Cl)nc(SCc2ccc(-c3nn4c(-c5ccccc5Cl)nnc4s3)cc2)[nH]c1=O | 92% | 80% | 85%
 |  |  | N#Cc1c(-c2c(Cl)cccc2Cl)nc(SCc2ccc(-c3nn4c(-c5ccccc5Cl)nnc4s3)cc2)[nH]c1=O | 63% | 78% | 56%
9.7 µg/mL (≈ 16.5 µM) | 51% | 72% | N#Cc1c(-c2ccc(Cl)cc2Cl)nc(SCc2ccc(-c3nn4c(-c5ccccc5)nnc4s3)cc2)[nH]c1=O | 90% | 82% | 88%
 |  |  | N#Cc1c(-c2ccc(-c3ccccc3)cc2)nc(SCc2ccc(-c3nn4c(-c5ccccc5Cl)nnc4s3)cc2)[nH]c1=O | 88% | 81% | 83%
 |  |  | N#Cc1c(-c2c(Cl)cccc2Cl)nc(SCc2ccc(-c3nn4c(-c5c(Cl)cccc5Cl)nnc4s3)cc2)[nH]c1=O | 84% | 86% | 82%
 |  |  | N#Cc1c(-c2ccccc2Cl)nc(SCc2ccc(-c3nn4c(-c5ccccc5)nnc4s3)cc2)[nH]c1=O | 55% | 66% | 46%
 |  |  | N#Cc1c(-c2c(Cl)cccc2Cl)nc(SCc2ccc(-c3nn4c(-c5ccccc5)nnc4s3)cc2)[nH]c1=O | 49% | 60% | 56%
 |  |  | CCn1cc(C(=O)O)c(=O)c2cc(F)c(N3CCNCC3)cc21 [NORFLOXACIN] | 85% | 89% | 86%
